Data set [1] is described as follows: Modulation of gamma secretase in CHO-2B7 cells assessed as reduction in amyloid beta 40 level after 5 hrs by MSD ELISA. Format: cell-based. The following applies: Cricetulus griseus, CHO-2B7, 5 h. In general terms: ELISA stands for enzyme-linked immunosorbent assay.
Data set [2] can be described thus: Metabolic stability in human liver microsomes assessed as compound remaining at 1 uM at 60 mins by LC/MS/MS analysis in absence of NADPH. The data set is classed as ADME, Microsome. The following applies: liver microsomes, read-out: Stability. The procedure, abridged: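 Human liver microsomes were run without NADPH as a qualitative read of susceptibility to enzymatic hydrolysis. The read-out was percent parent remaining at 60 min.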
(In general: Liver microsomes are a subcellular fraction often used to study metabolism.)

Data set [3] can be described thus: Modulation of gamma secretase in CHO-2B7 cells assessed as reduction in amyloid beta 42 level after 5 hrs by MSD ELISA. The data set is classed as cell-based. The following applies: Cricetulus griseus, CHO-2B7, 5 h.
A further data set concerns Liver microsomes. The experiment in a line: Metabolic stability in human liver microsomes at 1 uM after 60 mins by LC/MS/MS analysis. As to conditions: 1 h.
The next data set concerns CHO-2B7. Description: Modulation of gamma secretase in CHO-2B7 cells assessed as reduction in amyloid beta 40 level at 20 uM after 5 hrs by MSD ELISA. Further details: scale not given: the % may be the effect or the level left. The data set is classed as cell-based. The following applies: Cricetulus griseus.

One may read the IC50 as the midpoint of a concentration-inhibition curve. As for `CO[C@@H]([C@H]1C[C@@H](C)[C@H]2[C@H](O1)[C@H](O)[C@@]1(C)[C@@H]3CC[C@H]4C(C)(C)[C@@H](O[C@H]5CN(C6COC6)CCO5)CC[C@@]45C[C@@]35CC[C@]21C)C(C)(C)O`, the IC50 in data set [1] worked out at 9900 nM; in data set [3] it was 690 nM. In addition, in data set [2], the remaining at 1 h, 1 µM came out at 93%.

For `CC(C)[C@@H](OC(=O)N1CCC1)[C@H]1C[C@@H](C)[C@H]2[C@H](O1)[C@H](O)[C@@]1(C)[C@@H]3CC[C@H]4C(C)(C)[C@@H](OC(=O)N5CCOCC5)CC[C@@]45C[C@@]35CC[C@]21C`, the Stability result in the data set on Liver microsomes was “Stable”. The IC50 in data set [1] was determined as 11000 nM; in data set [3], 360 nM. For the same compound, in data set [2], the remaining at 1 h, 1 µM turned out to be 104%.

For `CC(C)[C@@H](OC(=O)N1CCC1)[C@H]1C[C@@H](C)[C@H]2[C@H](O1)[C@H](O)[C@@]1(C)[C@@H]3CC[C@H]4C(C)(C)[C@@H](OC(=O)N5CCC(F)(F)CC5)CC[C@@]45C[C@@]35CC[C@]21C`, the Stability entry in the data set with Liver microsomes is “Stable”. For the same compound, the Activity in the data set on CHO-2B7 worked out at 12%. Moreover, the concentration for half-maximal inhibition (IC50) in data set [3] was determined as 9100 nM.

As for `CNC(=O)O[C@H](C(C)C)[C@H]1C[C@@H](C)[C@H]2[C@H](O1)[C@H](O)[C@@]1(C)[C@@H]3CC[C@H]4C(C)(C)[C@@H](O[C@H]5CNCCO5)CC[C@@]45C[C@@]35CC[C@]21C`, the results for the IC50 in data set [1] and in data set [3] were 4300 nM and 480 nM, respectively. In addition, in data set [2], the remaining at 1 h, 1 µM was determined as 95%.

For `CC(C)O[C@@H]([C@H]1C[C@@H](C)[C@H]2[C@H](O1)[C@H](O)[C@@]1(C)[C@@H]3CC[C@H]4C(C)(C)[C@@H](O[C@H]5CN(C6COC6)CCO5)CC[C@@]45C[C@@]35CC[C@]21C)C(C)(C)O`, the IC50 in data set [1] was found to be 2800 nM; in data set [3], 440 nM. Also, the remaining at 1 h, 1 µM in data set [2] was found to be 105%.

On to `CCO[C@@H]([C@H]1C[C@@H](C)[C@H]2[C@H](O1)[C@H](O)[C@@]1(C)[C@@H]3CC[C@H]4C(C)(C)[C@@H](OC(=O)NC)CC[C@@]45C[C@@]35CC[C@]21C)C(C)(C)O`, for which the Stability entry in the data set on Liver microsomes is reported as “Stable”. Moreover, the Activity in the data set on CHO-2B7 is 47%. In data set [3], the IC50 worked out at 360 nM.

Consider `CC(C)[C@@H](OC(N)=O)[C@H]1C[C@@H](C)[C@H]2[C@H](O1)[C@H](O)[C@@]1(C)[C@@H]3CC[C@H]4C(C)(C)[C@@H](OC(N)=O)CC[C@@]45C[C@@]35CC[C@]21C`, for which the IC50 in data set [1] was found to be 1200 nM; in data set [3], 700 nM. For the same compound, the remaining at 1 h, 1 µM in data set [2] was 103%.

In the case of `CC(=O)O[C@H](C(C)C)[C@H]1C[C@@H](C)[C@H]2[C@H](O1)[C@H](O)[C@@]1(C)[C@@H]3CC[C@H]4C(C)(C)[C@@H](O)CC[C@@]45C[C@@]35CC[C@]21C`, the results for the IC50 in data set [1] and in data set [3] were 7500 nM and 780 nM, respectively. Further, the remaining at 1 h, 1 µM in data set [2] stood at 0%.

On to `CC(=O)O[C@@H]([C@H]1C[C@@H](C)[C@H]2[C@H](O1)[C@H](O)[C@@]1(C)[C@@H]3CC[C@H]4C(C)(C)[C@@H](OC(=O)N5CCOCC5)CC[C@@]45C[C@@]35CC[C@]21C)C(C)(C)O`, for which the values for the IC50 in data set [1] and in data set [3] were 14000 nM and 310 nM, respectively. Moreover, the remaining at 1 h, 1 µM in data set [2] came to 2%.

Take `CC(C)CO[C@@H]([C@H]1C[C@@H](C)[C@H]2[C@H](O1)[C@H](O)[C@@]1(C)[C@@H]3CC[C@H]4C(C)(C)[C@@H](O[C@H]5CN(C6COC6)CCO5)CC[C@@]45C[C@@]35CC[C@]21C)C(C)(C)O`: the results for the IC50 in data set [1] and in data set [3] were 6000 nM and 3000 nM, respectively. The remaining at 1 h, 1 µM in data set [2] is 78%.

Take `CCO[C@H](C(C)C)[C@H]1C[C@@H](C)[C@H]2[C@H](O1)[C@H](O)[C@@]1(C)[C@@H]3CC[C@H]4C(C)(C)[C@@H](O)CC[C@@]45C[C@@]35CC[C@]21C`: in data set [2], the remaining at 1 h, 1 µM came out at 85%. Moreover, the IC50 in data set [3] was 4400 nM.

Consider `CNC(=O)OC[C@H]1C[C@@H](C)[C@H]2[C@H](O1)[C@H](O)[C@@]1(C)[C@@H]3CC[C@H]4C(C)(C)[C@@H](O[C@H]5CN(C(=O)CC6CC6)CCO5)CC[C@@]45C[C@@]35CC[C@]21C`, for which the IC50 is 81000 nM in data set [1] and 350 nM in data set [3]. The remaining at 1 h, 1 µM in data set [2] amounted to 81%.

For `CC(C)[C@@H](OC(=O)N(C)C)[C@H]1C[C@@H](C)[C@H]2[C@H](O1)[C@H](O)[C@@]1(C)[C@@H]3CC[C@H]4C(C)(C)[C@@H](O)CC[C@@]45C[C@@]35CC[C@]21C`, the results for the IC50 in data set [1] and in data set [3] were 10000 nM and 1000 nM, respectively. In addition, the remaining at 1 h, 1 µM in data set [2] is 81%.

Consider `CC(=O)O[C@@H]([C@H]1C[C@@H](C)[C@H]2[C@H](O1)[C@H](O)[C@@]1(C)[C@@H]3CC[C@H]4C(C)(C)[C@@H](OC(N)=O)CC[C@@]45C[C@@]35CC[C@]21C)C(C)(C)O`, for which, in the data set on CHO-2B7, the Activity was found to be 37%. Besides, the IC50 in data set [3] was 200 nM.

In the case of `CC(C)[C@@H](OC(N)=O)[C@H]1C[C@@H](C)[C@H]2[C@H](O1)[C@H](O)[C@@]1(C)[C@@H]3CC[C@H]4C(C)(C)[C@@H](O[C@H]5CNCCO5)CC[C@@]45C[C@@]35CC[C@]21C`, the IC50 in data set [1] was determined as 1700 nM; in data set [3], 650 nM. In addition, the remaining at 1 h, 1 µM in data set [2] was determined as 108%.

For the compound `C=C(C)CO[C@@H]([C@H]1C[C@@H](C)[C@H]2[C@H](O1)[C@H](O)[C@@]1(C)[C@@H]3CC[C@H]4C(C)(C)[C@@H](O[C@H]5CN(C6COC6)CCO5)CC[C@@]45C[C@@]35CC[C@]21C)C(C)(C)O`, the IC50 came to 11000 nM in data set [1] and 340 nM in data set [3]. The remaining at 1 h, 1 µM in data set [2] came to 84%.

As for `CC(C)[C@@H](OC(=O)N(C)C)[C@H]1C[C@@H](C)[C@H]2[C@H](O1)[C@H](O)[C@@]1(C)[C@@H]3CC[C@H]4C(C)(C)[C@@H](O[C@H]5CNCCO5)CC[C@@]45C[C@@]35CC[C@]21C`, the values for the concentration for half-maximal inhibition (IC50) in data set [1] and in data set [3] were 5900 nM and 580 nM, respectively. In addition, in data set [2], the remaining at 1 h, 1 µM stood at 114%.

Consider `CNC(=O)O[C@H](C(C)C)[C@H]1C[C@@H](C)[C@H]2[C@H](O1)[C@H](O)[C@@]1(C)[C@@H]3CC[C@H]4C(C)(C)[C@@H](O)CC[C@@]45C[C@@]35CC[C@]21C`, for which the IC50 in data set [1] was determined as 8500 nM; in data set [3], 890 nM. Besides, the remaining at 1 h, 1 µM in data set [2] was found to be 96%.

Take `CC(=O)O[C@@H]([C@H]1C[C@@H](C)[C@H]2[C@H](O1)[C@H](O)[C@@]1(C)[C@@H]3CC[C@H]4C(C)(C)[C@@H](OC(=O)N5CCC5)CC[C@@]45C[C@@]35CC[C@]21C)C(C)(C)O`: the results for the half-maximal inhibitory concentration (IC50) in data set [1] and in data set [3] were 15000 nM and 510 nM, respectively. Besides, in data set [2], the remaining at 1 h, 1 µM amounted to 17%.

Turning to `C[C@@H]1C[C@H](COC(N)=O)O[C@H]2[C@H]1[C@@]1(C)CC[C@@]34C[C@@]35CC[C@H](O[C@H]3CN(C(=O)CC6CC6)CCO3)C(C)(C)[C@@H]5CC[C@H]4[C@]1(C)[C@H]2O`, the IC50 in data set [1] amounted to 35000 nM; in data set [3] it was 840 nM. In data set [2], the remaining at 1 h, 1 µM came out at 77%.

As to `CNC(=O)O[C@H](C(C)C)[C@H]1C[C@@H](C)[C@H]2[C@H](O1)[C@H](O)[C@@]1(C)[C@@H]3CC[C@H]4C(C)(C)[C@@H](OC(=O)NC5CNC5)CC[C@@]45C[C@@]35CC[C@]21C`, the 50% inhibitory concentration (IC50) was 5000 nM in data set [1] and 120 nM in data set [3]. Also, in data set [2], the remaining at 1 h, 1 µM came out at 110%.

For `CCO[C@@H]([C@H]1C[C@@H](C)[C@H]2[C@H](O1)[C@H](O)[C@@]1(C)[C@@H]3CC[C@H]4C(C)(C)[C@@H](OC(=O)NC5CNC5)CC[C@@]45C[C@@]35CC[C@]21C)C(C)(C)O`, the Stability entry with Liver microsomes is “Stable”. Besides, the half-inhibitory concentration (IC50) in data set [1] was found to be 1900 nM; in data set [3], 53 nM. Also, the remaining at 1 h, 1 µM in data set [2] worked out at 92%.

`CCO[C@@H]([C@H]1C[C@@H](C)[C@H]2[C@H](O1)[C@H](O)[C@@]1(C)[C@@H]3CC[C@H]4C(C)(C)[C@@H](OC(=O)N5CCOCC5)CC[C@@]45C[C@@]35CC[C@]21C)C(C)(C)O`: the results for the concentration for half-maximal inhibition (IC50) in data set [1] and in data set [3] were 2000 nM and 220 nM, respectively. The remaining at 1 h, 1 µM in data set [2] was determined as 77%.

For `CCO[C@@H]([C@H]1C[C@@H](C)[C@H]2[C@H](O1)[C@H](O)[C@@]1(C)[C@@H]3CC[C@H]4C(C)(C)[C@@H](OC(N)=O)CC[C@@]45C[C@@]35CC[C@]21C)C(C)(C)O`, in the data set on Liver microsomes, the Stability entry is on record as “Stable”. Moreover, the IC50 in data set [1] was found to be 3900 nM; in data set [3] it was 210 nM. Moreover, in data set [2], the remaining at 1 h, 1 µM was 116%.

For `CC(C)[C@@H](OC(=O)N(C)C)[C@H]1C[C@@H](C)[C@H]2[C@H](O1)[C@H](O)[C@@]1(C)[C@@H]3CC[C@H]4C(C)(C)[C@@H](OC(=O)NC5CNC5)CC[C@@]45C[C@@]35CC[C@]21C`, the IC50 worked out at 9500 nM in data set [1] and 300 nM in data set [3]. For the same compound, the remaining at 1 h, 1 µM in data set [2] was 113%.

Consider `CCO[C@@H]([C@H]1C[C@@H](C)[C@H]2[C@H](O1)[C@H](O)[C@@]1(C)[C@@H]3CC[C@H]4C(C)(C)[C@@H](O)CC[C@@]45C[C@@]35CC[C@]21C)C(C)(C)O`, for which the IC50 in data set [1] stood at 5500 nM; in data set [3], 350 nM. Also, the remaining at 1 h, 1 µM in data set [2] worked out at 100%.

With `CC(C)[C@@H](OC(=O)N1CCC1)[C@H]1C[C@@H](C)[C@H]2[C@H](O1)[C@H](O)[C@@]1(C)[C@@H]3CC[C@H]4C(C)(C)[C@@H](O[C@H]5CN([C@@H]6CCNC6=O)CCO5)CC[C@@]45C[C@@]35CC[C@]21C`, in the data set with Liver microsomes, the Stability result is given as “Stable”. For the same compound, the IC50 in data set [1] stood at 15000 nM; in data set [3], 490 nM.

The record behind these values is ChEMBL document CHEMBL2203235, “Optimization of a natural product-based class of γ-secretase modulators” (J Med Chem, 2012).
